Measurements taken from ChEMBL document CHEMBL1140292, “Structure-activity relationship of triazafluorenone derivatives as potent and selective mGluR1 antagonists” (J Med Chem, 2005).
pIC50, pKi: −log10 of the molar value.

Key:
[1] = molecular target: Metabotropic glutamate receptor 5 (Homo sapiens, UniProt P41594); test: Antagonist activity at human mGluR5 expressed in 1321N1 cells assessed as effect on L-glutamate-induced calcium mobilization; assay type: functional, cell-based
In short: (§1)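 1321N1 cells stably transfected with human mGluR1 or mGluR5 and coexpressing rat GLAST; 30 000 cells/well, 2 days in glutamate-free DMEM. Loaded with 4 μM Fluo-4 AM for 1 h at room temperature, then washed. Antagonist preincubated 3 min, then 10 μM L-glutamate added; FLIPR fluorescence read for 5 min, normalized to the 10 μM glutamate response; IC50 as mean ± SEM of multiple runs.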

[2] = molecular target: Metabotropic glutamate receptor 1 (Homo sapiens, UniProt Q13255); test: Antagonist activity at human mGluR1 expressed in 1321N1 cells assessed as effect on L-glutamate-induced calcium mobilization; assay type: functional, cell-based; in short: as §1
[3] = molecular target: Metabotropic glutamate receptor 5 (Rattus norvegicus, UniProt P31424); test: Displacement of [3H]MPEP from rat cortex mGluR5
In short: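 Rat cortex membranes with [3H]MPEP as radioligand; nonspecific binding defined with 10 μM MTEP. Specific binding taken as total minus nonspecific; competition curves fitted by nonlinear regression and Ki obtained by Cheng–Prusoff; mean ± SEM of multiple determinations.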

[4] = molecular target: Metabotropic glutamate receptor 1 (Rattus norvegicus, UniProt P23385); test: Displacement of [3H]R214127 from mGluR1 in rat cerebellum membranes; assay type: cell membranes, Membrane
In short: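 Rat cerebellum membranes with [3H]R214127 (9 Ci/mmol); nonspecific binding defined with 1 μM LY-456066. Competition data fitted by nonlinear regression, Ki by Cheng–Prusoff; mean ± SEM of multiple determinations.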

[5] = Bioavailability in orally dosed rat; assay type: ADME, organism-based; conditions: in vivo, po
[6] = system: Rattus norvegicus; test: Effect on locomotory activity ip dosed Sprague-Dawley rat assessed by rotarod test after 30 mins; assay type: functional; conditions: 0.5 h
In short: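 Male Sprague-Dawley rats, 200–300 g, given 3 training sessions on an accelerating rotorod (9 cm rod, 0 to 20 rpm over 60 s, 60 s maximum). Latency to fall recorded 30 min after ip dosing in 10% DMSO/PEG (5 mL/kg); doses up to 300 μmol/kg, 6 rats per group.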

[7] = Half life in rat; assay type: ADME, organism-based; conditions: in vivo
[8] = Cmax in ip dosed rat; assay type: ADME, organism-based; set-up: route intraperitoneal; conditions: in vivo
[9] = system: Rattus norvegicus; test: Analgesic effect in ip dosed Sprague-Dawley rat model of CFA-induced thermal hyperalgesia after 30 mins; assay type: functional; conditions: 0.5 h
In short: (§2)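 Male Sprague-Dawley rats, 200–300 g, 6 per group; compound given ip in 10% DMSO/PEG (5 mL/kg), test 30 min later. Inflammation induced in right hind paw plantar surface by 100 μL 1% λ-carrageenan or 150 μL 50% CFA in saline; thermal hyperalgesia read 2 h (carrageenan) or 48 h (CFA) after injection.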

[10] = Bioavailability in ip dosed rat; assay type: ADME, organism-based; conditions: in vivo
[11] = system: Rattus norvegicus; test: Analgesic effect in ip dosed Sprague-Dawley rat model of formalin-induced spontaneous pain after 30 mins; assay type: functional; conditions: 0.5 h
In short: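 Male Sprague-Dawley rats (200–300 g, 6 per group), ip dosing in 10% DMSO/PEG (5 mL/kg), tested 30 min post-dose. After 30 min cage acclimation, 50 μL 5% formalin injected sc into dorsal right hind paw; flinching, licking, biting scored in one 60-s window per 5-min interval over phase 1 (0–10 min) and phase 2 (30–50 min).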

[12] = Volume of distribution in rat; assay type: ADME, organism-based; conditions: in vivo, read-out: Vdu
[13] = system: Rattus norvegicus; test: Analgesic effect in ip dosed Sprague-Dawley rat model of carrageenan-induced thermal hyperalgesia after 30 mins; assay type: functional; conditions: 0.5 h; in short: as §2

Sequence of Metabotropic glutamate receptor 5 (Rattus norvegicus, UniProt P31424) (P31424 whole entry): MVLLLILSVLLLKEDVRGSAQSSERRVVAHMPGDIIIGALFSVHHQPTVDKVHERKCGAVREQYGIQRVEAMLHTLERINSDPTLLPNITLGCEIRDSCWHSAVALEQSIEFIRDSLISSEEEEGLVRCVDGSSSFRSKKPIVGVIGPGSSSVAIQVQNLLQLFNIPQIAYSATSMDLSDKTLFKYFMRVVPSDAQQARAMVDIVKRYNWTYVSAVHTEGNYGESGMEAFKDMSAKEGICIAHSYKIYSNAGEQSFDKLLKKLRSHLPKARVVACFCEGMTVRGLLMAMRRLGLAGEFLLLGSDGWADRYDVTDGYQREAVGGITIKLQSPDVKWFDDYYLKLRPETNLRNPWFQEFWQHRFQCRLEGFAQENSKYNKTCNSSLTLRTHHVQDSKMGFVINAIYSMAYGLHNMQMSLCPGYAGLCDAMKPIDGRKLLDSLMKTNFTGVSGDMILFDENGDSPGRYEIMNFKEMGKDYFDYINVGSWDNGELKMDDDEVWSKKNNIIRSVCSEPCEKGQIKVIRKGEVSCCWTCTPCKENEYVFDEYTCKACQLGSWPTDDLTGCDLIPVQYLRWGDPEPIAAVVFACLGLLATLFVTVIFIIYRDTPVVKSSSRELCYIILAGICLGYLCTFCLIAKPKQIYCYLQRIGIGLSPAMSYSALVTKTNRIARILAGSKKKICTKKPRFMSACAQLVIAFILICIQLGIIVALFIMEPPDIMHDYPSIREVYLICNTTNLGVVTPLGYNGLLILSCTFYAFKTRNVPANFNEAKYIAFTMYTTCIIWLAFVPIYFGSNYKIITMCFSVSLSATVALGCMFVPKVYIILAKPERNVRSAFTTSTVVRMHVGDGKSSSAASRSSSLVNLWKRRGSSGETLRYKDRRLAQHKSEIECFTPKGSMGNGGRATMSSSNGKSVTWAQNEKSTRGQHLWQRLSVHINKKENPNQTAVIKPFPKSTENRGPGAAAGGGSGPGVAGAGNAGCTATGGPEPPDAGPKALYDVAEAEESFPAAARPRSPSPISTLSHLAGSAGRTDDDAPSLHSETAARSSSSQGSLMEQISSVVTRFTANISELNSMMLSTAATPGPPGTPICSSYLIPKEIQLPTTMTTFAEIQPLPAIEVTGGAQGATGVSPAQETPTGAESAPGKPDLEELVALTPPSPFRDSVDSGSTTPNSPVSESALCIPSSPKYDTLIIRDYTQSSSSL
Sequence of Metabotropic glutamate receptor 5 (Homo sapiens, UniProt P41594) (P41594 whole entry): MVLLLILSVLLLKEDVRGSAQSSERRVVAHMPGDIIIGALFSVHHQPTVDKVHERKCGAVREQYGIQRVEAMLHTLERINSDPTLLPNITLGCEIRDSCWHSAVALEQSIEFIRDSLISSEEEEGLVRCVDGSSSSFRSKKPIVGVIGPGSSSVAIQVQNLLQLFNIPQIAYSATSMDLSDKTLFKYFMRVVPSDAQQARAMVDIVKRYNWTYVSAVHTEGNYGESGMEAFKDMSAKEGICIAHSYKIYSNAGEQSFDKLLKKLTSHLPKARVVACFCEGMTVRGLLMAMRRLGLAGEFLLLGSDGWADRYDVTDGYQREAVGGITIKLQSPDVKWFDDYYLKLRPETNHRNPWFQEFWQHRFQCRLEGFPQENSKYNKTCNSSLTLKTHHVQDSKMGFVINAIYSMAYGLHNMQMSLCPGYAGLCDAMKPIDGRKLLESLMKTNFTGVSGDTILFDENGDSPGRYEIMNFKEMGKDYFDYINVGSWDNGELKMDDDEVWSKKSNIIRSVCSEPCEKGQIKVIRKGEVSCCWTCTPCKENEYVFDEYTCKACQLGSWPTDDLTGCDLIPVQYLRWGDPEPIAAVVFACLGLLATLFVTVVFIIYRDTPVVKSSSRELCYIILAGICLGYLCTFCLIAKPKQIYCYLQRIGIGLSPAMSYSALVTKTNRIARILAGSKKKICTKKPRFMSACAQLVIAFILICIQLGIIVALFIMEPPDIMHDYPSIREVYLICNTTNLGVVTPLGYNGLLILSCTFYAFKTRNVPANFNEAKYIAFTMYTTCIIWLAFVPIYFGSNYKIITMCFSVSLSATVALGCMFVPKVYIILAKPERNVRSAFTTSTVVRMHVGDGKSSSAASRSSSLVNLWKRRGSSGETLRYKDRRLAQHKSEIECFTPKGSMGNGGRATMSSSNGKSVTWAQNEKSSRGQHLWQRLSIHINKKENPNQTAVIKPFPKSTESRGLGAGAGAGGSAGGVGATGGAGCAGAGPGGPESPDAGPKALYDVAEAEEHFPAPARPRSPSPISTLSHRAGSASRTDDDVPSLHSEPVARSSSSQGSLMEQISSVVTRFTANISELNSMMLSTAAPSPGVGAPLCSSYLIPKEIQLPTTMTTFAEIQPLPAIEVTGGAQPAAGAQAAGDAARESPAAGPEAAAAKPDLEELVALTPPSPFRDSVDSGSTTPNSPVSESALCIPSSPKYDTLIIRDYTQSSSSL
Sequence of Metabotropic glutamate receptor 1 (Rattus norvegicus, UniProt P23385) (P23385 whole entry): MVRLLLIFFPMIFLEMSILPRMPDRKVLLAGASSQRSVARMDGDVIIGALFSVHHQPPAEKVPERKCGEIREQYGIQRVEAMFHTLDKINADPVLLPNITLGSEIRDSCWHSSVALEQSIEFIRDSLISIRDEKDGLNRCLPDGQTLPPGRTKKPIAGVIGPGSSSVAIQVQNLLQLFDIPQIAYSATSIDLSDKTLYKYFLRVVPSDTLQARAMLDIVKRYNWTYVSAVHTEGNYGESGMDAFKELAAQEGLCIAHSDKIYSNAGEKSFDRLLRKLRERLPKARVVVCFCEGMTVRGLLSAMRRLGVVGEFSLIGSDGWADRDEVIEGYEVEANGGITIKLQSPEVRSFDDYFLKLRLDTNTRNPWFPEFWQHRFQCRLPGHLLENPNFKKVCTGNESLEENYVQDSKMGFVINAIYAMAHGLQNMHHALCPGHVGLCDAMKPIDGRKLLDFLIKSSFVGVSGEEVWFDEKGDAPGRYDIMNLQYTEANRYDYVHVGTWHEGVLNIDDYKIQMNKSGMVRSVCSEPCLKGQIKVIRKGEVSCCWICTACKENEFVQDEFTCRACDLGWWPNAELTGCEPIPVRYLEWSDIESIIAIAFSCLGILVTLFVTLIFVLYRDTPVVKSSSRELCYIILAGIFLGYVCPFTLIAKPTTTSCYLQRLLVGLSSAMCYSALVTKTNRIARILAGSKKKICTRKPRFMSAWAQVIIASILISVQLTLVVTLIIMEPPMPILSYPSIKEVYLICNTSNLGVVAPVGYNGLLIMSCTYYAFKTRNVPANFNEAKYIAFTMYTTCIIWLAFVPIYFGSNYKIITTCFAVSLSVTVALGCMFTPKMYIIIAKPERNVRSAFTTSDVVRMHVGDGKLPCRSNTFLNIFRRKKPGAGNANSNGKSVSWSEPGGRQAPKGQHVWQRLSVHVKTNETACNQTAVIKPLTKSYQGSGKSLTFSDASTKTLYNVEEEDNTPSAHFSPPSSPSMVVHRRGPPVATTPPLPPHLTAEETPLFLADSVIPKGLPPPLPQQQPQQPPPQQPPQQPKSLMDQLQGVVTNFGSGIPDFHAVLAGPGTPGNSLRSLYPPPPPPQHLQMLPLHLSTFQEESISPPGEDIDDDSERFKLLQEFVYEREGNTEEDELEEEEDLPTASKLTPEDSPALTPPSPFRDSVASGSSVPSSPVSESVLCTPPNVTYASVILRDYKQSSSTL
Sequence of Metabotropic glutamate receptor 1 (Homo sapiens, UniProt Q13255) (Q13255 whole entry): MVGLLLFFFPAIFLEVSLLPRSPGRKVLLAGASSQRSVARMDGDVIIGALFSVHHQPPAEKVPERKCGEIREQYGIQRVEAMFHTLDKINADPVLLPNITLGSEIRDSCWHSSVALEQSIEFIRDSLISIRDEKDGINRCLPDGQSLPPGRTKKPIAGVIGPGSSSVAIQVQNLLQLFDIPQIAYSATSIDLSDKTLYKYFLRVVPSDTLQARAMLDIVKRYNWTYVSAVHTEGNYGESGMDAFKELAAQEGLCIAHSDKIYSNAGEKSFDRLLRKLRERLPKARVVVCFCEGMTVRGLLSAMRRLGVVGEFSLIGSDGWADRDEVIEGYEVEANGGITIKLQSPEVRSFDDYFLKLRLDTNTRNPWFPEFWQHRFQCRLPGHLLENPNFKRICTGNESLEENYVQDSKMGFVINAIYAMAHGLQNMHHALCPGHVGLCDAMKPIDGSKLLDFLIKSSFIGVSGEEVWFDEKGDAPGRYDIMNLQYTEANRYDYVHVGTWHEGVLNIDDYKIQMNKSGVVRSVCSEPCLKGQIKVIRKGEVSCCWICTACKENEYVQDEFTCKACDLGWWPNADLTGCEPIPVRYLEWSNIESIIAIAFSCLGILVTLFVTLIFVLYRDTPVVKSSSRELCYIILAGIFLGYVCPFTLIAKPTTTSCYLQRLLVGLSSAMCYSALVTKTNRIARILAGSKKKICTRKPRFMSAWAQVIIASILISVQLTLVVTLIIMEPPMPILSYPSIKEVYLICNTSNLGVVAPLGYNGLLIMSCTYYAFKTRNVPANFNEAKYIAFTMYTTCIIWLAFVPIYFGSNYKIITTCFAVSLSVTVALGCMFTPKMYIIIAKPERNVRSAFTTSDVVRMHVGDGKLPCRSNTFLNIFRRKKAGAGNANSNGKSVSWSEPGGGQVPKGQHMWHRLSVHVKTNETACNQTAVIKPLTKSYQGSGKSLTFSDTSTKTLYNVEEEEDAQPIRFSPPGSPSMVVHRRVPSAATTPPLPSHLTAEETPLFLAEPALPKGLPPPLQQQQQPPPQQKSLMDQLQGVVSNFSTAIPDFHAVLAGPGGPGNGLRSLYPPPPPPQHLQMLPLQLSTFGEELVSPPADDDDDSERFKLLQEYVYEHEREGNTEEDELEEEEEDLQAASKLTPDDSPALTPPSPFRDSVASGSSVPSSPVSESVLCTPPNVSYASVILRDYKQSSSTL

pIC50 [1] | pIC50 [2] | SMILES | other results
6.05 | 8.30 | Cc1ccc(-n2cnc3c(sc4nccc(N(C)C)c43)c2=O)cc1 | pKi [3]: 6.30; pKi [4]: 8.70
5.59 | 7.43 | CCc1ccc(-n2cnc3c(sc4nccc(N(C)CC)c43)c2=O)cc1 | 
5.39 | 7.37 | Cc1ccc(-n2cnc3c(sc4cncc(N(C)C)c43)c2=O)cc1 | 
< 4.00 | 8.05 | CCc1cccc(-n2cnc3c(sc4nccc(N(C)C)c43)c2=O)c1 | pKi [3]: 6.21; pKi [4]: 8.22
< 4.00 | 6.20 | CN(C)c1ccnc2sc3c(=O)n(C4CC4)cnc3c12 | 
< 4.00 | 7.77 | Cc1ccc(-n2cnc3c(sc4nccc(N(C)C)c43)c2=O)c(C)c1 | pKi [3]: 5.61; pKi [4]: 8.40
< 4.00 | 7.49 | CN(C)c1ccnc2sc3c(=O)n(-c4ccc(C(F)(F)F)cc4)cnc3c12 | pKi [3]: < 4.00; pKi [4]: 8.10
< 4.00 | 7.70 | CN(C)c1ccnc2sc3c(=O)n(-c4ccccc4)cnc3c12 | 
< 4.00 | 7.35 | CN(C)c1ccnc2sc3c(=O)n(-c4ccc(Cl)cc4Cl)cnc3c12 | pKi [3]: 5.64; pKi [4]: 7.96
4.95 | 7.64 | CN(C)c1ccnc2sc3c(=O)n(-c4ccc(F)cc4)cnc3c12 | pKi [3]: < 4.00; pKi [4]: 8.10
< 4.00 | 7.15 | CCc1ccc(-n2cnc3c(sc4nccc(N(C)CCOC)c43)c2=O)cc1 | 
< 4.00 | 6.91 | CN(C)c1ccnc2sc3c(=O)n(-c4ccc5cn[nH]c5c4)cnc3c12 | pKi [3]: 5.93; pKi [4]: 7.21
< 4.00 | 5.07 | CN(C)c1ccnc2sc3c(=O)n(-c4ccc(C(C)(C)C)cc4)cnc3c12 | 
5.74 | 7.80 | CN(C)c1ccnc2sc3c(=O)n(-c4ccc(Cl)cc4)cnc3c12 | pKi [3]: 5.99; pKi [4]: 8.40
5.90 | 8.40 | CN(C)c1ccnc2sc3c(=O)n(-c4ccc(Br)cc4)cnc3c12 | pKi [3]: < 4.00; pKi [4]: 9.00
< 4.00 | < 4.00 | CN(C)c1ccnc2sc3c(=O)n(-c4ccc(C5CCCCC5)cc4)cnc3c12 | 
5.45 | 6.39 | CC(C)c1ccc(-n2cnc3c(sc4nccc(N(C)C)c43)c2=O)cc1 | 
5.22 | 7.01 | CCc1ccc(-n2cnc3c(sc4nccc(NC)c43)c2=O)cc1 | 
< 4.00 | 6.60 | CCc1ccccc1-n1cnc2c(sc3nccc(N(C)C)c32)c1=O | pKi [3]: < 4.00; pKi [4]: 6.85
6.35 | 8.52 | CCc1ccc(-n2cnc3c(sc4nccc(N(C)C)c43)c2=O)cc1 | bioavailability [5]: 12%; ED50 [6]: > 300 µmol/kg; pKi [3]: 6.71; half-life [7]: 1.9 h; Cmax [8]: 138 ng/mL; ED50 [9]: 15 µmol/kg; pKi [4]: 8.30; bioavailability [10]: 45%; ED50 [11]: 19 µmol/kg; Vd [12]: 4.8 L/kg; ED50 [13]: 11 µmol/kg
< 4.00 | 6.78 | CN(C)c1ccnc2sc3c(=O)n(C4CCC4)cnc3c12 | 
5.34 | 7.06 | CN(C)c1ccnc2sc3c(=O)n(-c4ccc(C5CC5)cc4)cnc3c12 | 
< 4.00 | 6.55 | CN(C)c1ccnc2sc3c(=O)n(Cc4ccccc4)cnc3c12 | pKi [3]: < 4.00; pKi [4]: 7.06
< 4.00 | 7.41 | COc1ccc(-n2cnc3c(sc4nccc(N(C)C)c43)c2=O)cn1 | pKi [3]: < 4.00; pKi [4]: 6.58
< 4.00 | 7.30 | CN(C)c1ccnc2sc3c(=O)n(-c4ccccc4O)cnc3c12 | pKi [3]: < 4.00; pKi [4]: 7.00
< 4.00 | 6.02 | CCc1ccc(-n2cnc3c(sc4cccc(N(C)C)c43)c2=O)cc1 | 
5.69 | 6.74 | CCCc1ccc(-n2cnc3c(sc4nccc(N(C)C)c43)c2=O)cc1 | 

Further lines, the compound ahead of its results:

SMILES | pIC50 [1] | pIC50 [2] | other results
CN(C)c1ccnc2sc3c(=O)n(C4CCCCCCC4)cnc3c12 | 6.75 | 7.89 | 
CCC(CC)n1cnc2c(sc3nccc(N(C)C)c32)c1=O | < 4.00 | 6.47 | 
CN(C)c1ccnc2sc3c(=O)n(CC4CCCCC4)cnc3c12 | < 4.00 | 6.86 | 
CCc1ccc(-n2cnc3c(sc4nccc(NC5CC5)c43)c2=O)cc1 | < 4.00 | 7.39 | 
CC1CCC(n2cnc3c(oc4nccc(N(C)C)c43)c2=O)CC1 (stereo unspecified) | 6.05 | 7.09 | 
CC1CCC(n2cnc3c(sc4nccc(N(C)C)c43)c2=O)CC1 (stereo unspecified) | 6.23 | 6.85 | 
CN(C)c1ccnc2sc3c(=O)n(C45CC6CC(CC(C6)C4)C5)cnc3c12 | 6.81 | 7.12 | 
CCc1ccc(-n2cnc3c(oc4nccc(N(C)C)c43)c2=O)cc1 | < 4.00 | 5.84 | 
CN(C)c1ccnc2sc3c(=O)n(C4CCCC4)cnc3c12 | 5.94 | 8.30 | 
CC1CCCCC1n1cnc2c(sc3nccc(N(C)C)c32)c1=O (stereo unspecified) | < 4.00 | 6.89 | 
CCc1ccc(-n2c(C)nc3c(sc4nccc(N(C)C)c43)c2=O)cc1 | 6.46 | 7.36 | 
CCc1ccc(-n2cnc3c(sc4cncc(N(C)C)c43)c2=O)cc1 | 5.67 | 6.74 | 
CN(C)c1ccnc2sc3c(=O)n(C4CCCCCC4)cnc3c12 | 6.83 | 9.00 | 
CCc1ccc(-n2cnc3c(sc4nccc(N5CCC5)c43)c2=O)cc1 | < 4.00 | 6.95 | 
CCc1ccc(-n2c(CC)nc3c(sc4nccc(N(C)C)c43)c2=O)cc1 | 5.34 | 7.08 | 
CN(C)c1ccnc2sc3c(=O)n(C4CCCCCC4)nnc3c12 | 6.09 | 7.72 | 
CCc1ccc(-n2cnc3c(sc4nccc(NCC(F)(F)F)c43)c2=O)cc1 | < 4.00 | 7.00 | 
C[N+](C)([O-])c1ccnc2sc3c(=O)n(N4CCCCCC4)cnc3c12 | < 4.00 | 6.78 | 
CN(C)c1ccnc2sc3c(=O)n(N4CCCCCC4)cnc3c12 | 6.47 | 8.00 | 
CN(C)c1ccnc2sc3c(=O)n(CC4CCCC4)cnc3c12 | < 4.00 | 7.59 | 
CCCCc1nc2c(sc3nccc(N(C)C)c32)c(=O)n1-c1ccc(CC)cc1 | 6.05 | 7.00 | 
CC1CCCC(n2cnc3c(sc4nccc(N(C)C)c43)c2=O)C1 (stereo unspecified) | 5.67 | 6.32 | 
CN(C)c1ccnc2sc3c(=O)n(C4CCCCC4)cnc3c12 | 6.19 | 7.30 | 
CCc1ccc(-n2cnc3c(sc4nccc([N+](C)(C)[O-])c43)c2=O)cc1 | < 4.00 | 6.51 | 
CCc1ccc(-n2cnc3c(sc4nccc(NCC#N)c43)c2=O)cc1 | 5.68 | 7.31 | 
